Type in all cases: functional
Details in all cases: for EC50: read-out: ED50 (the source's name)

The subject of one experiment is HEp-2. The experiment is described as follows: Cytotoxicity against human Hep2 cells by MTT assay. In short, it runs like this: (§1)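 MTT assay on human tumor cell lines (Hep2/Hepa2 […], WiDr colon, HeLa cervical). ED50 is the concentration of test sample giving a 50% reduction in absorbance relative to untreated cells, in µg/mL. Camptothecin served as positive control.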

For another experiment, the system named is WiDr. The experiment is described as follows: Cytotoxicity against human WiDr cells by MTT assay. The gist of the method: as §1
The test system of the next experiment is HeLa. In words: Cytotoxicity against human HeLa cells by MTT assay. The gist of the method: as §1

In brackets after ≈: the same amount, converted by molar mass. Activity calls are given as the source filed them. The calls are words filed in the database; no cut-off is given here.

`CC[C@@]1(O)C(=O)OCc2c1cc1n(c2=O)Cc2cc3ccccc3nc2-1` [CAMPTOTHECIN]: the EC50 with HEp-2 came out at 0.02 µg/mL (≈ 0.0574 µM); in the experiment on WiDr, 0.07 µg/mL (≈ 0.201 µM); in the experiment with HeLa it was 0.19 µg/mL (≈ 0.545 µM).

Regarding `CC(=O)O[C@H]1C[C@H]2[C@@H](O)/C=C3\C[C@](C)(C(=O)[C@H](O)C(=C1C)C2(C)C)[C@@H](OC(C)=O)C[C@@H]3O`, the result in the experiment with HEp-2, in the experiment on WiDr and in the experiment with HeLa was inactive.

On to `CC(=O)O[C@@]12CO[C@@H]1C[C@H](O)[C@@]13COC(=O)[C@]1(O)C1=C(C)CC[C@@]1(C(C)(C)O)[C@@H](OC(=O)c1ccccc1)C32` (stereo partly specified) [TASUMATROL Y], for which the EC50 with HEp-2 was 3.5 µg/mL (≈ 6.45 µM); in the experiment on WiDr, > 5 µg/mL; in the experiment on HeLa it was > 5 µg/mL.

In the case of `CC(=O)OC[C@@]12C([C@H](OC(=O)c3ccccc3)[C@]34C[C@H](O)C(C)=C3[C@@]1(O)C(=O)OC4(C)C)[C@]1(OC(C)=O)CO[C@@H]1C[C@@H]2O` (stereo partly specified), the result in the experiment with HEp-2, in the experiment with WiDr and in the experiment with HeLa was inactive.

For the compound `CC1=C2[C@@]3(O)C(=O)OC(C)(C)[C@]2(CC1)[C@@H](O)C1[C@](O)(CO)[C@@H](OC(=O)c2ccccc2)C[C@H](O)[C@]13C` (stereo partly specified), the result in the experiment on HEp-2, in the experiment with WiDr and with HeLa was inactive.

As for `CC(=O)O[C@H]1C[C@H]2OC[C@@]2(OC(C)=O)C2[C@H](OC(=O)c3ccccc3)[C@]3(C(C)(C)O)C[C@H](O)C(C)=C3[C@@]3(O)C(=O)OC[C@]213` (stereo partly specified), the result with HEp-2, in the experiment with WiDr and in the experiment with HeLa was inactive.

For the compound `CC(=O)OC[C@@]12C([C@H](OC(=O)c3ccccc3)[C@]34CCC(C)=C3[C@@]1(O)C(=O)OC4(C)C)[C@]1(OC(C)=O)CO[C@@H]1C[C@@H]2O` (stereo partly specified), the result with HEp-2, with WiDr and in the experiment with HeLa was inactive.

Values taken from ChEMBL document CHEMBL1149824, “Tasumatrols U-Z, taxane diterpene esters from Taxus sumatrana” (2008).
